We go through two molecules from ChEMBL document CHEMBL6083209, “Pyridazinone-based derivatives as anticancer agents endowed with anti-microbial activity: molecular design, synthesis, and biological investigation” (RSC Med Chem, 2024).

Assay [1] has as its system Staphylococcus aureus. Kind of assay: Antimicrobial activity against Staphylococcus aureus ATCC 29213 by broth microdilution method. In general terms: Dilution methods test growth across graded concentrations, often in twofold steps.
The subject of another assay is MDA-MB-231. Kind of assay: Antiproliferative activity against human MDA-MB-231 cells assessed as growth inhibition incubated for 48 hrs by SRB method. The following applies: MDA-MB-231, 48 h.
A further assay deals with Candida albicans. Kind of assay: Antimicrobial activity against Candida albicans ATCC 10231 by broth microdilution method.
Assay [2] relates to A549. Kind of assay: Induction of cell cycle arrest in human A549 cells assessed as decrease in cells at G2/M phase at GI50 concentration by flow cytometry analysis (reference value: 13.15 to 13.37%). The arrangement: scale not given: the % may be the effect or the level left. Type of assay: functional.
The test system of the next assay is HOP-92. Kind of assay: Antiproliferative activity against human HOP-92 cells assessed as growth inhibition incubated for 48 hrs by SRB method. Type of assay: functional. The method, boiled down:
(§1)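 NCI-60 five-dose screen at 0.01, 0.1, 1, 10 and 100 μM, triplicate wells per dose. Cells were in RPMI 1640 with 5% FBS and 2 mM L-glutamine, pre-grown 24 h and then treated for 48 h at 37 °C. Read-out was TCA fixation and SRB absorbance at 515 nm.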
A general note: In SRB staining, fixed cells bind dye roughly in proportion to their protein.

The subject of a further assay is SNB-19. Kind of assay: Antiproliferative activity against human SNB-19 cells assessed as growth inhibition at 10 uM incubated for 48 hrs by SRB method. The following applies: read-out: GI. It is filed as functional. In outline:
(§2)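 NCI-60 one-dose screen at 10 μM. Cells were grown in RPMI 1640 with 5% FBS and 2 mM L-glutamine and plated at 5000–40 000 cells/well for 24 h. Drug exposure was 48 h at 37 °C, 5% CO2. Cells were fixed with TCA, stained with 0.4% SRB and read at 515 nm. Growth is expressed as percent of untreated control and time-zero plates.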

For the next assay, the system named is Hs-578T. Kind of assay: Antiproliferative activity against human Hs-578T cells assessed as growth inhibition incubated for 48 hrs by SRB method.
Assay [3] relates to A549. Kind of assay: Induction of cell cycle arrest in human A549 cells assessed as increase in cells at G0-G1 phase at GI50 concentration by flow cytometry analysis (reference value: 85.41%). It is filed as functional. On the technique in general: A flow cytometer gives signals particle by particle.
The subject of another assay is OVCAR-8. Kind of assay: Antiproliferative activity against human OVCAR-8 cells assessed as growth inhibition incubated for 48 hrs by SRB method. Type of assay: functional. The method, boiled down:
as §1

Assay [4] has as its system UACC-62. Kind of assay: Antiproliferative activity against human UACC-62 cells assessed as growth inhibition at 10 uM incubated for 48 hrs by SRB method. To be noted: read-out: GI. It is filed as functional. In outline: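 NCI-60 one-dose screen at 10 μM. Cells grown in RPMI 1640 with 5% FBS and 2 mM L-glutamine, plated at 5000–40 000 cells/well and preincubated 24 h at 37 °C, 5% CO2. Drug exposure 48 h. Fixed with TCA and stained with 0.4% SRB, absorbance read at 515 nm. Percent growth calculated against untreated control and time-zero plates.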

In the next assay the test system is NCI-H522. Kind of assay: Antiproliferative activity against human NCI-H522 cells assessed as growth inhibition incubated for 48 hrs by SRB method. Type of assay: functional. The method, boiled down: as §1
For another assay, the system named is SNB-75. Kind of assay: Antiproliferative activity against human SNB-75 cells assessed as growth inhibition incubated for 48 hrs by SRB method. Type of assay: functional. In outline: as §1
The subject of the next assay is Escherichia coli. Kind of assay: Antimicrobial activity against Escherichia coli ATCC 25922 by broth microdilution method.
Another assay has as its system RXF 393. Kind of assay: Antiproliferative activity against human RXF 393 cells assessed as growth inhibition incubated for 48 hrs by SRB method. It is filed as functional. In outline:
as §1

The next assay deals with SK-MEL-2. Kind of assay: Antiproliferative activity against human SK-MEL-2 cells assessed as growth inhibition at 10 uM incubated for 48 hrs by SRB method. Type of assay: functional. The following applies: read-out: GI. In outline: as §2
Assay [5] has as its system A549. Kind of assay: Downregulation of Bcl-2 gene expression in human A549 cells by qRT-PCR analysis. Type of assay: functional, cell-based. The method, boiled down: (§3)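 A549/ATCC cells treated, total RNA DNase-treated and checked by 260/280 ratio (1.8–2.1). Reverse transcription with oligo-dT and MuLV RT: 25 °C 10 min, 42 °C 1 h, 99 °C 5 min. qPCR of 40 cycles (95 °C 15 s, 55 °C 30 s, 72 °C 30 s) followed by melt curve. Relative expression by the 2−ΔΔCT method, mean ± SEM.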

In assay [6] the test system is A549. Kind of assay: Induction of cell cycle arrest in human A549 cells assessed as increase in cells at G0-G1 phase at GI50 concentration by flow cytometry analysis (reference value: 85.84%). It is filed as functional.
A further assay has as its system HOP-62. Kind of assay: Antiproliferative activity against human HOP-62 cells assessed as growth inhibition at 10 uM incubated for 48 hrs by SRB method. Type of assay: functional. To be noted: read-out: GI. In outline:
as §2

Assay [7] in a line: Upregulation of Bax gene expression in human A549 cells assessed as fold increase by qRT-PCR analysis. It is filed as functional. The method, boiled down:
as §3

In assay [8] the test system is U-251. Kind of assay: Antiproliferative activity against human U-251 cells assessed as growth inhibition incubated for 48 hrs by SRB method. It is filed as functional. In outline:
as §1

Assay [9] is described as follows: Upregulation of p53 gene expression in human A549 cells assessed as fold increase by qRT-PCR analysis. It is filed as functional. The method, boiled down:
as §3

Assay [10] has as its system A549. Kind of assay: Induction of cell cycle arrest in human A549 cells assessed as increase in cells at G0-G1 phase at GI50 concentration by flow cytometry analysis (reference value: 85.46%). It is filed as functional.
The subject of assay [11] is A549. Kind of assay: Induction of cell cycle arrest in human A549 cells assessed as decrease in cells at S phase at GI50 concentration by flow cytometry analysis (reference value: 0.31 to 0.51%). Type of assay: functional. The arrangement: scale not given: the % may be the effect or the level left.
Another assay concerns UACC-257. Kind of assay: Antiproliferative activity against human UACC-257 cells assessed as growth inhibition incubated for 48 hrs by SRB method. Type of assay: functional. The method, boiled down:
as §1

The subject of assay [12] is SF-295. Kind of assay: Antiproliferative activity against human SF-295 cells assessed as growth inhibition incubated for 48 hrs by SRB method. Type of assay: functional. The method, boiled down:
as §1

A further assay deals with SF-268. Kind of assay: Antiproliferative activity against human SF-268 cells assessed as growth inhibition incubated for 48 hrs by SRB method. Type of assay: functional. The method, boiled down: as §1
The test system of assay [13] is SF-295. Kind of assay: Antiproliferative activity against human SF-295 cells assessed as growth inhibition at 10 uM incubated for 48 hrs by SRB method. Type of assay: functional. The following applies: read-out: GI. In outline: as §2
The test system of assay [14] is UACC-62. Kind of assay: Antiproliferative activity against human UACC-62 cells assessed as growth inhibition incubated for 48 hrs by SRB method. It is filed as functional. The method, boiled down: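 NCI-60 five-dose screen at 0.01, 0.1, 1, 10 and 100 μM, triplicate wells per dose. Cells grown in RPMI 1640/5% FBS, preincubated 24 h, then exposed 48 h at 37 °C. TCA fixation, SRB stain, A515.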

Assay [15] concerns U-251. Kind of assay: Antiproliferative activity against human U-251 cells assessed as growth inhibition at 10 uM incubated for 48 hrs by SRB method. It is filed as functional. To be noted: read-out: GI. In outline: as §2
The test system of assay [16] is Staphylococcus aureus. Kind of assay: Antimicrobial activity against Staphylococcus aureus NCTC 8325 incubated for 45 mins. Type of assay: functional. To be noted: NCTC 8325, 0.75 h.

≈ marks a conversion by molar mass, not a printed value. Calls of active or inactive are those of the source. The calls are words filed in the database; no cut-off is given here.

Consider `O=C(NC(=S)Nc1ccc(-c2ccc(=O)[nH]n2)cc1)c1cccc(Cl)c1`, for which the MIC (as a rule, the least concentration at which growth counts as inhibited) with Staphylococcus aureus [1] was 512 µg/mL (≈ 1330 µM); against Candida albicans it was 512 µg/mL (≈ 1330 µM); in the assay on Escherichia coli, > 1020 µg/mL. Besides, the GI50 (commonly the concentration that inhibits growth by half) in the assay on MDA-MB-231 worked out at 6.83 µM; in the assay with HOP-92 it was 3.18 µM; with Hs-578T it was 5.8 µM; in the assay with OVCAR-8 it was 6.24 µM; with NCI-H522, 4.55 µM; with SNB-75 it was 3.92 µM. The GI50 stood at 6.6 µM in the assay with RXF 393; 6.94 µM in the assay on U-251 [8]; 5.59 µM with UACC-257; 7.23 µM in the assay on SF-295 [12]; 6.91 µM in the assay with SF-268; 4.07 µM with UACC-62 [14]. The Activity in the assay with A549 [2] was found to be 8.95%; in the assay on A549 [3], 90.86%; in the assay with A549 [6] it was 89.87%; with A549 [10], 89.51%; in the assay on A549 [11], 0.19%. Moreover, the inhibition of growth at 10 µM was 91.2% with SNB-19; 91% with UACC-62 [4]; 98% in the assay on SK-MEL-2; 94.6% with HOP-62; 93% with SF-295 [13]; 96.1% in the assay on U-251 [15]. Moreover, in the assay on A549 [5], the outcome was Active. In addition, the “fold change (FC)” value in assay [7] and in assay [9] was 3 throughout.

For `CNC(=O)c1cc(Oc2ccc(NC(=O)Nc3ccc(Cl)c(C(F)(F)F)c3)cc2)ccn1` [SORAFENIB], the MIC in the assay with Staphylococcus aureus [1] was 4 µg/mL (≈ 8.61 µM); in the assay on Candida albicans, > 128 µg/mL; against Escherichia coli, 1 µg/mL (≈ 2.15 µM); with Staphylococcus aureus [16], 3 µg/mL (≈ 6.45 µM).
